From PubChem BioAssay
Most compounds without a hit are left out; they make up all but 2.8% or so of the library.
DENV2 CPE: protects cells from dengue virus 2 cytopathic effect; CPE inhibition, % at 9.99 µM; DENV2-infected cells, cytopathic effect rescue, plate reader; 350,000 compounds, 1.7% hits; AID 651640; in the data active means CPE inhibition above about 20%, passing the limit was not always enough; inconclusive means no clear call, values can overlap the other calls; tested in BHK-21 cells;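 further: 0% = median of neutral control wells and 100% = median of positive control wells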
E-selectin induc: E-selectin induction on HUVECs; 260,000 compounds, 0.37% hits; activation, % at 7.58 µM; P16581; HUVEC E-selectin immunofluorescence imaging; normalized: neutral wells 0, TNF-alpha wells 100;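 active means mean E-selectin-positive cell signal at least 10% of the positive control, reached in at least 60% of replicates, without over 20% cell loss; inconclusive means no rule given, readout overlaps actives, possibly toxicity-flagged; inactive means the rest, including those meeting only one limit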
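Test system: HUVEC | Signal: Immunofluorescence imaging | Read-out: Percent E-selectin-positive cells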
SIRT5 inh: sirtuin-5 (human) deacylase inhibition | Q9NXA8 | Purified SirT5, succinyl-peptide AMC, trypsin-coupled fluorescence | inhibition, % at 15 µM | 330,000 compounds, 1.1% hits | AID 652115; in the data active means inhibition above about 15%; inconclusive means no clear call, values can overlap the other calls
Target sequence (Q9NXA8 whole entry, looked up): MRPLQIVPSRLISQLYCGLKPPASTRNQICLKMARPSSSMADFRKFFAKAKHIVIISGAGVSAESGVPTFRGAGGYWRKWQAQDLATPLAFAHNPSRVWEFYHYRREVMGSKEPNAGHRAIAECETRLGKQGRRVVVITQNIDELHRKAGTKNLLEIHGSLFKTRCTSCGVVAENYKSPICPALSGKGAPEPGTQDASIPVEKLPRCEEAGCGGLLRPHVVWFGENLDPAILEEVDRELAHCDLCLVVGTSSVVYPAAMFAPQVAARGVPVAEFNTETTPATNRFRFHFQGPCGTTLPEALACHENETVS
* hit, by the source's call.

`COc1cccc(-c2ccc3c(c2)[C@H]2[C@H](CCN2C(=O)NC2CCCCC2)[C@@H](CO)N3C)c1` gave DENV2 CPE -6, E-selectin induc 0 and SIRT5 inh -15.
`Clc1ccc(-c2csc(-c3cccnc3)n2)s1` gave DENV2 CPE 51*, E-selectin induc 0 and SIRT5 inh -1.
`CS(=O)(=O)N1CCc2cc(S(=O)(=O)NCCNS(=O)(=O)c3ccc4c(c3)CCN4S(C)(=O)=O)ccc21` gave DENV2 CPE 5, E-selectin induc 53* and SIRT5 inh -1.
`C/C=C/c1cnc2c(c1)C(=O)N([C@@H](C)CO)C[C@@H](C)[C@H](CN(C)S(=O)(=O)c1ccc(F)cc1)O2` gave DENV2 CPE inconclusive, E-selectin induc 0 and SIRT5 inh -6.
CCCCN1C(=O)C(CC(=O)NCC2CCCCC2)CC(C(=O)N(C)C)=C1C (centres undefined) was read as DENV2 CPE 9 and SIRT5 inh -5.
`CC(C)CC#Cc1cnc2c(c1)C(=O)N([C@@H](C)CO)C[C@H](C)[C@H](CN(C)C(=O)Cc1ccncc1)O2` gave DENV2 CPE 2, E-selectin induc 0 and SIRT5 inh 0.
Screening Cc1noc(C)c1NC(=O)N(C)C[C@@H]1Oc2c(NS(=O)(=O)c3ccc(Cl)cc3)cccc2C(=O)N([C@H](C)CO)C[C@H]1C returned DENV2 CPE 3, E-selectin induc 0 and SIRT5 inh 2.
CNC[C@H]1Oc2ccc(NS(=O)(=O)c3cn(C)cn3)cc2C(=O)N([C@H](C)CO)C[C@@H]1C was read as DENV2 CPE 4, E-selectin induc 1 and SIRT5 inh -3.
For Cc1cccc(NC(=O)c2nc[nH]c2C(=O)NCCN(CCNC(=O)c2[nH]cnc2C(=O)Nc2cccc(C)c2)CCNC(=O)c2[nH]cnc2C(=O)Nc2cccc(C)c2)c1 the results were DENV2 CPE 0, E-selectin induc 0 and SIRT5 inh -2.
Screening COCCN1C(=O)CSCC1(C)C(=O)Nc1ccc2c(c1)OCCO2 (centres undefined) returned DENV2 CPE 0, E-selectin induc 0 and SIRT5 inh 2.
`COc1ccc2c3c(n(C)c2c1)[C@H](CO)NCC31CN(C(=O)Nc2ccc(F)cc2F)C1` gave DENV2 CPE 20 and E-selectin induc 0.
`O=C(C[C@@H]1C=C[C@H](NS(=O)(=O)c2ccc(F)cc2)[C@@H](CO)O1)N1CCC(Cc2ccccc2)CC1` gave DENV2 CPE -6, E-selectin induc 0 and SIRT5 inh 0.
C#CCNC(=O)C1=C[C@H](c2cn(C(C)=O)c3ccccc23)C[C@H](OCCCCO)O1 was read as DENV2 CPE inconclusive and SIRT5 inh 1.
`Cc1noc(C)c1NC(=O)Nc1ccc2c(c1)C(=O)N([C@@H](C)CO)C[C@H](C)[C@H](CN(C)Cc1ccncc1)OCCCC[C@@H](C)O2` gave DENV2 CPE -2, E-selectin induc 0 and SIRT5 inh -3.
CN(C)C(=O)c1ccc(-c2ccccc2[C@@H]2[C@@H](CO)N(C(=O)C3CCCCC3)[C@H]2C#N)cc1 was read as DENV2 CPE 29*, E-selectin induc 0 and SIRT5 inh -3.
`CC(=O)C[C@@H](O)CC(=O)[C@H]1OC(=O)[C@H](C)C/C=C\Cc2ccccc21` gave DENV2 CPE 0, E-selectin induc 2 and SIRT5 inh -2.
`COc1ccc(NC(=O)Nc2ccc3c(c2)C(=O)N([C@@H](C)CO)C[C@H](C)[C@@H](CN(C)C(=O)Nc2ccc(C(F)(F)F)cc2)O3)cc1` gave DENV2 CPE -3, E-selectin induc -4 and SIRT5 inh 15.
COc1cccc(CN2CCC(C(=O)N3CCN(c4ccccc4F)CC3)CC2)c1 was read as DENV2 CPE 2 and SIRT5 inh -1.
COc1ccc(CN(C)C[C@H]2OCCCC[C@@H](C)Oc3ccc(NS(=O)(=O)c4ccc(F)cc4)cc3C(=O)N([C@H](C)CO)C[C@@H]2C)cc1 was read as DENV2 CPE -2 and SIRT5 inh -4.
`Cc1cccc(C)c1-n1nnnc1C1(C)CCC(=O)N1Cc1cccnc1` (centres undefined) gave DENV2 CPE 38* and E-selectin induc 0.
`COc1ccc(NC(=O)O[C@H](c2ccc(OCCO)cc2)[C@@H](C)CCO)cc1` gave DENV2 CPE 16 and SIRT5 inh 1.
`CCCC#Cc1ccc2c(c1)O[C@@H](CN(C)Cc1ccncc1)[C@H](C)CN([C@@H](C)CO)S2(=O)=O` gave DENV2 CPE 5, E-selectin induc 0 and SIRT5 inh 5.
`OC[C@@H]1[C@H](c2ccc(C#CC3(O)CCCC3)cc2)[C@H]2CN(Cc3cccnc3)CCCCN12` gave DENV2 CPE -3, E-selectin induc 0 and SIRT5 inh 0.
Screening C[C@H](CO)N1C[C@H](C)[C@H](CN(C)C(=O)CCCN(C)C)OCCCC[C@H](C)Oc2ccc(NC(=O)Nc3ccc(F)cc3)cc2C1=O returned DENV2 CPE -9, E-selectin induc 1 and SIRT5 inh -5.
N#C[C@@H]1[C@@H](c2ccccc2C2=CCCCC2)[C@@H](CO)N1C(=O)NC1CCCC1 was read as DENV2 CPE 8, E-selectin induc 0 and SIRT5 inh 5.
CCCN1C[C@@H](C)[C@H](OC)CN(C)C(=O)c2cc(NC(=O)c3ccc4c(c3)OCO4)ccc2OC[C@H]1C was read as E-selectin induc 0.
For C[C@@H]1CN([C@@H](C)CO)C(=O)c2cc(-c3ccc(C#N)cc3)cnc2O[C@@H]1CN(C)CC1CCOCC1 the results were DENV2 CPE -6, E-selectin induc 0 and SIRT5 inh 38*.
Screening COc1ccccc1CN(C)C[C@H]1OCc2ccccc2-c2c(n(C)c3ccccc23)C(=O)N([C@H](C)CO)C[C@H]1C returned DENV2 CPE 27*, E-selectin induc 4 and SIRT5 inh 2.
Screening COc1ccc(Cc2nc(-c3ccc(-n4cccc4)cc3)no2)cc1 returned DENV2 CPE -6 and E-selectin induc 0.
`CC(C)CC#Cc1cnc2c(c1)C(=O)N([C@H](C)CO)C[C@H](C)[C@H](CN(C)Cc1ccccc1)O2` gave DENV2 CPE 23*, E-selectin induc 1 and SIRT5 inh -1.
Screening O=C(C[C@H]1C[C@@H]2c3cc(NS(=O)(=O)c4ccc(F)cc4)ccc3O[C@@H]2[C@H](CO)O1)NCc1cc(F)ccc1F returned DENV2 CPE -2, E-selectin induc -1 and SIRT5 inh -1.
Screening Cc1noc(C)c1NC(=O)Nc1cccc2c1O[C@H](CN(C)Cc1ccc(C(=O)Nc3ccccc3N)cc1)[C@H](C)CN([C@@H](C)CO)C2=O returned DENV2 CPE -7, E-selectin induc 0 and SIRT5 inh -1.
C[C@H](CO)N1C[C@H](C)[C@H](CN(C)C(=O)c2ccccn2)Oc2cc(C3=CCCC3)ccc2S1(=O)=O was read as DENV2 CPE -1, E-selectin induc 0 and SIRT5 inh -5.
Screening CO[C@@H](CN(C)C(=O)c1cnccn1)[C@H](C)CN([C@@H](C)CO)S(=O)(=O)c1ccc(F)cc1 returned DENV2 CPE 27*, E-selectin induc 0 and SIRT5 inh 1.
